# Screening data from PubChem BioAssay.
# NSD2 inh = inhibitors of human histone methyltransferase NSD2; 310,000 compounds, 0.54% hits; inhibition, % at 12.5 µM; NSD2 peptide methylation, AlphaScreen, 120 min; O96028; in the data active = inhibition above about 50%
# TDP2 absorb = blocks human TDP2 phosphodiesterase activity; AID 720702; O95551; recombinant TDP2, T5PNP hydrolysis, p-nitrophenol absorbance 415 nm; 370,000 compounds, 0.34% hits; inhibition, % at 12.8 µM;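 active = inhibition above the mean of all tested compounds plus 3 SD, set per campaign, cut at about 25% in these data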
# Target sequence (O95551 whole entry, looked up): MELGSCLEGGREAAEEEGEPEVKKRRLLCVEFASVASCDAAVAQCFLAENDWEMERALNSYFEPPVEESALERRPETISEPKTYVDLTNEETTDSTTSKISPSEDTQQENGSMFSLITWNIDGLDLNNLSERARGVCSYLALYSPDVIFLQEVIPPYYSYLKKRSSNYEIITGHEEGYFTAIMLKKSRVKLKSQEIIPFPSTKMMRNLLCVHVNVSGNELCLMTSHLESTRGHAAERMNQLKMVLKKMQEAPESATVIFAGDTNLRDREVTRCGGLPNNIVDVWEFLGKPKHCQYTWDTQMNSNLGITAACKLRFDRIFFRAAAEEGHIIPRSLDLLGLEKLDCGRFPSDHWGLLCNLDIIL
#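 System: recombinant human TDP2 / Amount: 120 nM TDP2 per well / Also added: 5 mM T5PNP chromogenic substrate / Doses: 12.8 µM single point, 1% DMSO / Incubation: 2 h at 37 °C / Detection: p-Nitrophenol epi absorbance / Evaluation: % inhibition relative to enzyme-containing and enzyme-free wells / Repeats: singlicate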
# UHRF1 binding = blocks human UHRF1 binding to methylated DNA | Q96T88 | UHRF1 binding to methylated oligo, TR-FRET | inhibition, % at 4.4 µM | 370,000 compounds, 0.75% hits | AID 687016;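 note: UHRF1 SRA domain binding a hemimethylated CpG hairpin DNA probe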
# MBD2 inh = MBD2-methylated oligo binding inhibition; TR-FRET, MBD2 binding to methylated oligonucleotide; inhibition, % at 4.4 µM; 370,000 compounds, 0.31% hits; in the data active = inhibition above about 13%
# CASP6 VEID inh = inhibitors of human caspase-6. 350,000 compounds, 0.53% hits. inhibition, % at 12.5 µM. P55212. purified caspase-6, Z-VEID-R110 cleavage fluorescence;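 active = mean inhibition across replicates at least about 35%, with every replicate also reaching that limit, limit read from the data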
# LEDGF integ inh = blocks HIV-1 LEDGF/p75-dependent DNA integration; inhibition, % at 3.7 µM; 370,000 compounds, 0.64% hits; TR-FRET IN-LEDGF/p75 DNA integration, Eu/Cy5; AID 743269;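 active = inhibition above the screen-wide mean plus 3 SD, cut at about 13% in these data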;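 note: signal is the Cy5 over europium emission ratio at 671 and 618 nm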
# UHRF1 ctr MBD2 = inhibits human UHRF1 binding to methylated oligonucleotide, MBD2 counter-screen; shares compounds with MBD2 inh; TR-FRET; inhibition, % at 4.4 µM; 1,000 compounds, 25% hits; AID 720530;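 note: UHRF1 SRA domain binding a labeled hemimethylated CpG hairpin DNA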
# MBD2 DBD conf = confirmation of human MBD2-DBD methylated oligonucleotide binding inhibitors; 1,000 compounds, 26% hits; TR-FRET MBD2-DBD binding to methylated oligonucleotide; AID 720531; shares compounds with MBD2 inh; inhibition, % at 4.4 µM; in the data active = inhibition above about 14%
# A number is an active result; . = inactive; / = not tested or not shown. Sampled rows, rich in hits. Any-hit rate of the full collection: about 1.9%. Cut-off read from the data, not from the text of the source, unless noted: active = inhibition above about 21%; inactive = the rest.
SMILES,NSD2 inh,TDP2 absorb,UHRF1 binding,MBD2 inh,CASP6 VEID inh,LEDGF integ inh,UHRF1 ctr MBD2,MBD2 DBD conf
CC(C)NS(=O)(=O)c1ccc(OCC(=O)N2CCCC2)c(Cl)c1,.,.,.,24,/,.,.,.
C[C@H]1CCCCO[C@H](CN(C)Cc2ccc(Cl)c(Cl)c2)[C@@H](C)CN([C@@H](C)CO)C(=O)c2cc(NC(=O)Nc3ccc(F)cc3)ccc2O1,/,/,/,/,.,/,/,/
N#Cc1c(N)n(CCc2ccc(F)cc2)c2nc3ccccc3nc12,.,.,.,.,/,.,/,/
Cn1c(SCc2ccc(Cl)cc2)nnc1-c1ccc2nonc2c1,.,.,.,21,.,.,.,.
O=C(CN1C(=O)C(=O)N(C2CCCC2)C1=O)NCCc1ccc(F)cc1,.,.,.,.,.,.,/,/
CCCc1c(C)[nH]c2ccc(C(=O)O)cc2c1=S,/,.,77.5,24.7,.,.,37.9,23.3
Cc1cccc(C(=O)NC(=O)Nc2c(C)cc(C)nc2C)c1,.,.,24,14,.,.,.,.
O=C(/C=C/c1ccccc1)CCN1CCOCC1,.,.,.,.,.,.,/,/
CC(C)CCNC(=O)[C@H](CSCc1ccccc1)N1Cc2ccccc2C1=O,/,.,.,.,.,.,/,/
O=C(N=Nc1c(O)n(Cc2ccccc2)c2ccccc12)c1ccc(O)cc1,.,.,.,41,/,.,.,.
COc1ccc(N(C)S(=O)(=O)c2cccc(C(=O)Nc3nc(C)c(C(C)=O)s3)c2)cc1,.,.,.,14.6,.,.,.,.
CC(C)(C)NC(=O)CN(C(=O)CS(=O)CC(=O)Nc1ccc(F)cc1)c1cccc(F)c1 (stereo not drawn),.,.,.,.,.,.,/,/
C[C@H]1CN([C@@H](C)CO)C(=O)c2cc(Br)cnc2O[C@@H]1CN(C)C(=O)c1ccc(F)cc1,/,/,/,/,.,/,/,/
N#CCSc1ncnc2sc3c(c12)CCC3,.,.,24,14,/,.,.,.
c1ccc(-c2ccc3nnnn3n2)cc1,.,.,.,.,.,.,/,/
Cc1cc2[nH]c3c(c[n+](C)c4ccccc34)c2cc1C,.,.,51,83,.,.,60,88
C[C@H](O)C#Cc1ccc2c(c1)O[C@H](CN(C)C(=O)c1ccccc1)[C@H](C)CN([C@H](C)CO)S2(=O)=O,/,/,/,/,.,/,/,/
CC(=O)Nc1ccc2c(c1)ncn2C1CCCCC1,.,.,.,34,.,.,.,.
CN(C)C(=O)[C@H]1[C@H](CO)[C@H]2Cn3c(ccc(-c4ccncc4)c3=O)[C@H]2N1Cc1ccccc1F,/,/,/,/,.,/,/,/
Cc1cnn(-c2cc(Oc3ccccc3)ncn2)c1,.,.,.,15.8,/,.,.,.
N#CCC(=O)Nc1ccc(C(=O)OCC(=O)c2ccc3c(c2)NC(=O)CO3)cc1,.,.,.,14,.,.,.,13
COc1ccc(NC(=O)N(C)C[C@@H]2OCCCC[C@@H](C)Oc3ccc(NC(=O)C4CCCCC4)cc3C(=O)N([C@H](C)CO)C[C@H]2C)cc1,/,/,/,/,.,/,/,/
COc1cc(OC)cc(-c2oc3cccnc3c2C#CCCO)c1,/,.,.,21,.,.,.,.
CCCN(C)C[C@H]1Oc2ncc(C#CCN(C)C)cc2C(=O)N([C@@H](C)CO)C[C@@H]1C,/,/,/,/,.,/,/,/
COC(=O)[C@@]1(C(C)C)N=C(c2cc(OC)c(OC)c(OC)c2)[C@]2(O1)C(=O)N(Cc1cn(Cc3ccccc3)nn1)c1ccc(F)cc12,/,.,.,14,/,.,.,.
CC(C)(C)c1ccc(C(=O)NNc2cc(N3CCCCC3)nc(N3CCCCC3)n2)cc1,/,.,.,.,/,.,/,/
CCCOCc1ccc(O)c2ncccc12,.,.,.,19,.,.,.,.
